According to ChEMBL document CHEMBL1147571, “Synthesis and biological evaluation of benzamides and benzamidines: structural requirement of a pyrimidine ring for inhibition of EGFR tyrosine kinase” (Bioorg Med Chem Lett, 2004):

These compounds were tested on A-431 (assay: Cytotoxic effect on A431 human epidermoid carcinoma cells).
Type: functional, cell-based
Outline: (§1)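 A431 human epidermoid carcinoma cells exposed to compounds up to 1.0 mM and scored for cell growth inhibition. The IC50 is the compound concentration giving 50% growth inhibition. Where 50% inhibition was not reached at 1.0 mM, that is recorded instead of a value.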

**Q.** Which IC50 does the source give for `COc1cc2c(cc1OC)C(Nc1cccc(Cl)c1)=NC(C)(C)N2` here?
**A.** Its IC50 is 200 µM.

**Q.** `COc1cc(N)c(C(=O)Nc2cccc(Br)c2)cc1OC` was tested. Which IC50 did it give?
**A.** Its IC50 is 340 µM.

**Q.** For `COc1cc(N)c(C(=N)Nc2ccc(F)c(Cl)c2)cc1OC`, which IC50 is on record?
**A.** The IC50 was 200 µM.

**Q.** With `COc1cccc(NC(=O)c2cc(OC)c(OC)cc2N)c1` as the compound, how does the IC50 read?
**A.** The IC50 was 200 µM.

**Q.** How did the IC50 turn out when `COc1cccc(NC(=N)c2cc(OC)c(OC)cc2N)c1` was run?
**A.** Its IC50 is 340 µM.

**Q.** For `COc1cc(N)c(C(=N)Nc2cccc(Br)c2)cc1OC`, which IC50 is on record?
**A.** The IC50 was 300 µM.

**Q.** How did the IC50 turn out when `COc1cccc(NC2=NC(C)(C)Nc3cc(OC)c(OC)cc32)c1` was run?
**A.** Its IC50 is 320 µM.

**Q.** How did the IC50 turn out when `COc1cc2c(cc1OC)C(Nc1cccc(Br)c1)=NC(C)(C)N2` was run?
**A.** The IC50 was 130 µM.

**Q.** With `COc1cc(N)c(C(=O)Nc2cccc(C(F)(F)F)c2)cc1OC` as the compound, how does the IC50 read?
**A.** The IC50 was 470 µM.

**Q.** Which IC50 does the source give for `COc1cc(N)c(C(=N)Nc2cccc(Cl)c2)cc1OC` here?
**A.** Its IC50 is 460 µM.

**Q.** `COc1cc2c(cc1OC)C(Nc1ccc(F)c(Cl)c1)=NC(C)(C)N2` was tested. Which IC50 did it give?
**A.** Its IC50 is 90 µM.

What follows are compounds tested on A-431 (assay: Cytotoxic effect on A431 human epidermoid carcinoma cells (No response to 1 mM)).
Type: functional, cell-based
Outline: as §1

**Q.** With `COc1cc(N)c(C(=O)Nc2cccnc2)cc1OC` as the compound, how does the IC50 read?
**A.** The IC50 was > 1000 µM.

**Q.** For `COc1cc(N)c(C(=O)NC(C)c2ccccc2)cc1OC` (configuration not stated), which IC50 is on record?
**A.** The IC50 was > 1000 µM.

**Q.** For `COc1cc(N)c(C(=O)Nc2ccc(F)c(Cl)c2)cc1OC`, which IC50 is on record?
**A.** Its IC50 is > 1000 µM.

**Q.** For `COc1cc(N)c(C(=O)NC2CCCCC2)cc1OC`, which IC50 is on record?
**A.** The IC50 was > 1000 µM.

**Q.** With `COc1cc(N)c(C(=O)Nc2ccccn2)cc1OC` as the compound, how does the IC50 read?
**A.** Its IC50 is > 1000 µM.

**Q.** How did the IC50 turn out when `COc1cc(N)c(C(=O)Nc2ccncc2)cc1OC` was run?
**A.** The IC50 was > 1000 µM.
